# High-throughput results as filed in PubChem.
# EBI2 block: antagonists of human EBI2 receptor; EBI2 beta-arrestin recruitment, luminescence, 7a,25-OHC stimulated; inhibition, % at 5 µM; AID 651636; hit rate 0.81% among 360,000; P32249; in the data active means inhibition above about 38%;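 further: enzyme fragment complementation signal reports receptor beta-arrestin coupling in cells; 0% = agonist plus DMSO wells and 100% = wells without agonist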
# APJ ag: APJ receptor agonism | P35414 | activation, % at 20 µM | CHO-K1 APJ PathHunter beta-arrestin, luminescence; 0% DMSO wells, 100% apelin | hit rate 0.11% among 330,000;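 active means activation more than six SD over the plate average, tested at 20 µM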;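 further: 0% = DMSO alone and 100% = apelin-13 at 10 nM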
#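 Assay system: CHO-K1 cells stably expressing ProLink-tagged human APJ and arrestin–beta-gal acceptor. Compound dosing: 20 µM single point, 1% DMSO. Times: 16-18 h seeding, 90 min dark compound exposure, 60 min detection. Detection: beta-gal luminescence. Evaluation: APJ–arrestin association signal. Controls: negative DMSO alone, positive Apelin-13 at 10 nM.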
# CCR6 antag: antagonists of human CCR6 receptor; P51684; CHO-K1 CCR6 PathHunter beta-arrestin, luminescence, CCL20-stimulated; inhibition, % at 20 µM; hit rate 0.49% among 340,000; AID 493098;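 active means compounds whose inhibition of the agonist-driven luminescence signal at 20 µM reaches about 50%, limit read from the data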;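 further: cells stimulated with CCL20 at 14 nM final; plate controls were DMSO with CCL20 for no effect and DMSO without agonist for full effect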
# Target sequence (P51684 whole entry, looked up): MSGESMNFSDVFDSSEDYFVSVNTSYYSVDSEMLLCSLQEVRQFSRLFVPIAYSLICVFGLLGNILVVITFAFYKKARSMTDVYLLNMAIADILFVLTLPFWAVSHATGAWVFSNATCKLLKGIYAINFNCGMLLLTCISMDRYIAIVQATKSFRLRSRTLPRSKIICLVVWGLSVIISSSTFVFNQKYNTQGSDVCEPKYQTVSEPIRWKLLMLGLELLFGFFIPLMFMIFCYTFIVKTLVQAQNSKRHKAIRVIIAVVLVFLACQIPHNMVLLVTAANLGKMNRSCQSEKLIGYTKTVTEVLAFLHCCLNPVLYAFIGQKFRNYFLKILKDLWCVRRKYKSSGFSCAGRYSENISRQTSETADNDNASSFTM
# m5-HT2A agonist: activates the mouse 5-HT2A serotonin receptor; P35363; CHO-K1 mHTR2A beta-arrestin complementation, luminescence; percent of 30 µM serotonin response; activation, % at 7.6 µM; hit rate 0.66% among 360,000; AID 624169;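 active means activation above a run cutoff, the mean activation of all tested compounds plus 3 SD, cut at about 14% in these data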;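 further: 0% = plate median of compound wells and 100% = 30 µM serotonin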
# CXCR6 inh: inhibitors of human CXCR6 receptor | hit rate 0.36% among 360,000 | inhibition, % at 20 µM | CHO-K1 PathHunter CXCR6 beta-arrestin, luminescence; in the data active means inhibition above about 34%, passing the limit was not always enough;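 further: antagonist mode with CXCL16 agonist at 10 nM final; 0% = 10 nM CXCL16 with DMSO and 100% = unstimulated wells without agonist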
# Target sequence (O00574 whole entry, looked up): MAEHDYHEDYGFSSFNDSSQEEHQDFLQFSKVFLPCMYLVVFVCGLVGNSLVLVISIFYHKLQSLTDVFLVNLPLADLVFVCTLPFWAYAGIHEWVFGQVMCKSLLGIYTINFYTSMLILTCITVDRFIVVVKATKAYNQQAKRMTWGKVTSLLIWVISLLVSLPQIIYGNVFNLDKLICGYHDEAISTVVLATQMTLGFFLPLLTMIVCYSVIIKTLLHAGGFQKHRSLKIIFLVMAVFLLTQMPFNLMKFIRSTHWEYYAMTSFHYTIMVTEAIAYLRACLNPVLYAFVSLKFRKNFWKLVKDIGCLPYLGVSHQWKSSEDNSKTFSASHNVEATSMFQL
# APJ antagonist: antagonists of human APJ apelin receptor | CHO-K1 APJ beta-arrestin complementation, luminescence | hit rate 0.32% among 330,000 | inhibition, % at 20 µM | AID 2521;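 active means inhibition above about 40% at 20 µM, limit read from the data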;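 further: cells challenged with 10 nM apelin-13 agonist together with compound; plate controls were apelin-13 plus DMSO wells for no effect and DMSO wells lacking apelin-13 for full effect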
# EBI2 conf: confirmation of human EBI2 receptor antagonists | shares compounds with EBI2 block | EBI2 beta-arrestin luminescence, 7a,25-OHC antagonism | inhibition, % at 5 µM | hit rate 29% among 2,400;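 active means inhibition of at least 50%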
# EBI2 ag: EBI2 agonism counter-screen; shares compounds with EBI2 block; EBI2-expressing cells, agonist mode, luminescence, 60 min; 0% vehicle, 100% 7α,25-dihydroxycholesterol control; activation, % at 5 µM; 2,400 tested, under 10 active; AID 652000;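 active means activation of at least 50%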
# bGal cs: inhibits E. coli beta-galactosidase, counter-screen for EBI2 antagonists | shares compounds with EBI2 block | purified beta-galactosidase, luminescent Galacton Star, 15 min | inhibition, % at 5 µM | hit rate 1% among 2,400 | AID 652176;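 active means replicate-average signal at least 3 plate SD below neutral wells, shown as high inhibition, flagging enzyme-inhibiting false positives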;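 further: 0% = DMSO wells with enzyme and 100% = wells lacking enzyme; higher means stronger loss of beta-gal luminescence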
# * hit, by the source's call; nt = not tested or not shown. The list is not random: actives were taken first. Their share in the collection is about 2.1%.
SMILES,EBI2 block,APJ ag,CCR6 antag,m5-HT2A agonist,CXCR6 inh,APJ antagonist,EBI2 conf,EBI2 ag,bGal cs
COc1ccc(CCCNC(=O)C2CCC(=O)N(Cc3ccc(Cl)cc3)C2)cc1 (configuration not stated),49.0*,-1.5,10.6,-3.8,2.4,-25.4,24.0,-0.1,9.1
CCC(=O)Nc1ccc(C(=O)NNC(=O)c2cccc(C)c2)cc1,0.8,-1.4,0.6,4.1,-0.4,-0.8,nt,nt,nt
COc1ccc(NC(=O)c2cc(=O)c3ccccc3o2)cn1,4.7,0.2,12.7,0.5,-9.0,9.7,nt,nt,nt
CC1(C)CC(=O)C(CC(=O)c2ccccc2)=C(NN=C(N)N)C1,0.4,nt,nt,-1.0,2.6,nt,nt,nt,nt
CCN(CC)S(=O)(=O)c1ccc(C(=O)NCc2ccc(C)cc2)cc1,62.9*,4.7,19.0,-5.8,-13.1,13.2,54.8*,0.6,3.4
O=C(NCc1ccco1)c1cc([N+](=O)[O-])ccc1N1CCCCC1,53.4*,-3.8,17.0,-0.9,0.2,6.4,39.0,0.8,3.0
C[C@H]1CN([C@@H](C)CO)S(=O)(=O)c2ccc(Br)cc2O[C@H]1CN(C)C(=O)Cc1ccncc1,-0.1,nt,nt,3.0,-5.4,nt,nt,nt,nt
Cc1ccc(CNC(=O)C2CCN(S(=O)(=O)c3c(C)noc3C)CC2)cc1,47.2*,1.4,-8.9,0.1,-6.0,10.0,17.6,0.9,-10.1
COc1ccc(C=CC(=O)c2ccc(OCc3ccccc3)c(OC)c2)cc1OC,13.8,nt,nt,-6.3,5.9,nt,nt,nt,nt
CCN(CC)C(=O)C1CCN(C(=O)c2oc3ccc(C)cc3c2C)CC1,79.5*,6.0,0.9,7.3,-2.0,9.2,57.4*,3.2,5.7
Cc1ccc(C)c(N2CCN(C(=O)c3ccc(N4CCCC4=O)cc3)CC2)c1,47.8*,-2.0,6.6,-4.9,0.8,-5.3,21.3,-1.0,-10.9
CCOC(=O)c1ccc(N=c2sc(C(=O)OC)cc(=O)n2-c2ccc(C(=O)OCC)cc2)cc1,79.2*,-0.7,23.5,6.3,11.4,7.3,73.5*,0.5,7.2
CC(=O)n1cc([C@H]2C=C(C(=O)N3CCN(Cc4ccccc4)CC3)O[C@@H](OCc3ccc(CO)cc3)C2)c2ccccc21,46.8*,0.6,0.7,-9.6,7.6,-14.1,15.9,-0.5,-9.6
Cc1[nH]c2ccc(-c3nnc(SCC(=O)N4CCCc5ccccc54)o3)cc2c1C,50.9*,1.6,11.5,-0.2,0.7,-10.7,46.9,2.8,4.6
COc1ccc(C=C2CS(=O)(=O)CC(=Cc3ccc(OC)cc3)C2=O)cc1,9.9,nt,nt,-0.9,23.6,nt,nt,nt,nt
C=Cc1ccc(CC2(C)C(=O)Nc3ccc(-c4cccnc4)cc32)cc1 (configuration not stated),18.8,nt,nt,-0.2,-15.2,nt,nt,nt,nt
Cc1ccc(C)c(CN2CCC(CNC(=O)Nc3ccc(Cl)cc3)CC2)c1,21.2,-2.1,6.9,-11.2,-10.6,0.3,nt,nt,nt
CCOC(=O)C1=CCC(c2ccccc2)N(S(=O)(=O)c2ccccc2C)C1 (configuration not stated),2.5,nt,nt,-6.8,1.7,nt,nt,nt,nt
CCCCCc1c(-c2ccc(Br)cc2)ncn1CCc1ccccc1OC,14.8,nt,nt,-3.5,11.9,nt,nt,nt,nt
COc1ccc(OC)c(CC(=O)N2CCc3cc(OC)c(OC)cc3C2)c1,7.4,-3.5,8.1,8.8,8.2,-12.1,nt,nt,nt
Cc1cc(C(C)(C)C)oc1C(=O)N1CCN(C(=O)c2oc(C(C)(C)C)cc2C)CC1,48.0*,nt,12.6,2.4,14.2,nt,29.7,0.4,5.7
O=C(c1ccc(Cl)cc1)c1c[nH]c(C(=O)C(Cl)(Cl)Cl)c1,42.0*,-4.3,24.7,0.0,-3.6,25.2,47.0,2.9,-0.2
O=C(C1CCCN(Cc2ccccc2Cl)C1)N1CCCCC1 (configuration not stated),16.3,-4.0,7.4,-2.8,6.5,7.8,nt,nt,nt
CCOc1ccc(S(=O)(=O)c2c(C(=O)c3ccccc3)cnc3cc4c(cc23)OCCO4)cc1,51.9*,-0.9,13.5,-5.7,1.2,4.4,24.7,-0.8,-11.2
CCOC(=O)c1nnn(-c2nonc2N)c1CN1CCCC1,1.2,-1.7,-1.6,0.6,-2.6,5.4,nt,nt,nt
SMILES,EBI2 block,APJ ag,CCR6 antag,m5-HT2A agonist,CXCR6 inh,APJ antagonist,EBI2 conf,EBI2 ag,bGal cs
Cc1ccc(OCC(=O)N2CCN(c3nnc(-c4ccccc4)c4ccccc34)CC2)cc1,90.2*,-5.4,27.2,7.8,10.8,2.9,85.7*,0.3,8.7
Cc1ccc(C(=O)Cn2c(C(=O)/C=C/c3ccccc3)nc3ccccc32)cc1,48.2*,1.7,21.8,9.5,17.2,8.1,36.0,0.0,7.3
COc1ccc(CNC(=O)N2CCc3nc(Nc4cc(OC)c(OC)c(OC)c4)ncc3C2)cc1,3.5,nt,nt,0.3,-5.1,nt,nt,nt,nt
COc1ccc(/C=C(/NC(=O)c2ccco2)C(=O)Nc2ccc(C(=O)O)cc2)cc1,-1.6,-2.3,11.1,0.8,5.6,21.8,nt,nt,nt
COC(=O)[C@]12CCCCC=C1N(Cc1cccc3ccccc13)C(=O)[C@H](CC(=O)NCCCCc1ccccc1)C2,46.9*,nt,nt,-6.4,12.9,nt,35.9,0.8,3.8
CCc1cc2cc(C(=O)N3CCN(c4ccccc4)CC3)sc2s1,83.0*,-5.7,-13.7,-0.4,-1.5,7.3,46.1,-1.6,-14.6
COc1ccc(OCCN2CCN(S(=O)(=O)c3ccccc3C#N)CC2)cc1,35.1,8.7,6.0,-6.5,-4.7,1.5,nt,nt,nt
COc1ccc(NC(=S)N2CCC(C(O)(c3ccccc3)c3ccccc3)CC2)cc1,21.0,-0.7,18.5,-2.1,3.8,19.6,nt,nt,nt
CCOc1cc(CNc2ccc(Br)cc2)cc(Br)c1OCC(=O)NC(C)(C)C,66.1*,2.4,18.5,-0.3,-2.1,-13.9,7.1,0.9,2.2
N#C/C(=C\c1ccc(Br)s1)C(=O)N1CCN(c2ccccc2)CC1,73.2*,2.5,4.6,2.9,8.9,7.4,20.6,0.0,8.0
CC(CCc1ccccc1)NC(=O)/C=C/c1ccc(Cl)cc1 (configuration not stated),31.1,-1.6,16.0,-4.0,-5.8,4.7,nt,nt,nt
